How the values were obtained:
[1] = commercial extracellular fluid agent, on the order of; ref not given; cited from earlier work
[2] = target: human serum albumin (HSA) (Homo sapiens, UniProt P02768); type: physicochemical; conditions: albumin-bound; fit of variable temperature NMRD; (SD)
In short: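 Samples were 0.1 mM Gd complex with 0.67 mM HSA (4.5% w/v) in pH 7.4 HEPES-buffered saline, Gd by ICP-MS. 1H NMRD profiles were recorded on a field-cycling relaxometer at 5, 15, 25 and 35 °C over 0.01–50 MHz (0.0002–1.2 T), with 22 points per curve. Variable-temperature profiles were fitted using a Lipari-Szabo treatment.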

Chain of human serum albumin (HSA) (P02768 25-609): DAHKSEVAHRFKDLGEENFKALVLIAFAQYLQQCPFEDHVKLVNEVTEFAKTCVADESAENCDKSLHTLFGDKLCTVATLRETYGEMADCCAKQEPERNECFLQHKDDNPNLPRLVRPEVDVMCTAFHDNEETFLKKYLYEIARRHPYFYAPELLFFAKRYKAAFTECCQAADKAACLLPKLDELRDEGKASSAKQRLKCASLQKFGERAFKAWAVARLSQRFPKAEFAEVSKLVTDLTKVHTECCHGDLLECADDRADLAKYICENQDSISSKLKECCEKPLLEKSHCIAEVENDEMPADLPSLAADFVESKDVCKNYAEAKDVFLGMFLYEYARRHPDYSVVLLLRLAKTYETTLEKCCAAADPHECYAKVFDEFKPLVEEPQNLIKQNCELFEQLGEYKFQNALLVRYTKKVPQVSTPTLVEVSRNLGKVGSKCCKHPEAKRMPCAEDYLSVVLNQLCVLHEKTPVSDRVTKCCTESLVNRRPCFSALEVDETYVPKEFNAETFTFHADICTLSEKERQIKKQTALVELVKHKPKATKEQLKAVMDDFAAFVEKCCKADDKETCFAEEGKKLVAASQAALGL

F^2 (Lipari-Szabo order parameter) [2] | ΔH^‡ (activation energy for water exchange) [2] | Δ^2 (transient zero field splitting parameter) [2] | τv (correlation time of transient ZFS modulation) [2] | Compound | relaxivity r1 [1] [mM⁻¹ s⁻¹]
– | – | – | – | O=C([O-])CN(CCN(CC(=O)[O-])CC(=O)O)CCN(CC(=O)[O-])CC(=O)O.[Gd+3] [Gd-DTPA] | ~4
0.46 (0.01) | 42.3 (4.2) kJ/mol | 3.39 (0.12) 10^18 s^-2 | 22 (3) ps | Gd1b | –

Reference: PMC3021469 (Investigative radiology, 2010)
